Test results published in article PMC8146373 (Biochemical pharmacology, 2021).

Assays:
[1] = molecular target: T1, SCTR (Homo sapiens, UniProt P47872); test: SCTR PAM; format: cell-based
[2] = molecular target: T1, SCTR; test: SCTR Sec-FL; format: cell-based
[3] = molecular target: SNAP-SCTR (Homo sapiens, UniProt P47872); test: TR-FRET SNAP-SCTR competition binding with Fluo-Sec, HEK-293 SNAP-SCTR membranes
[4] = molecular target: T2, GLP-1R (Homo sapiens, UniProt P43220); test: GLP-1R PAM; format: cell-based
[5] = molecular target: T2, GLP-1R; test: GLP-1R agonist cAMP accumulation assay, GLP-1R-overexpressing HEK-293T cells; format: cell-based
[6] = molecular target: T2, GLP-1R; test: Allosteric activity studies; format: cell-based
[7] = molecular target: T3, GLP-1R (Rattus norvegicus, UniProt P32301); test: cAMP assay; format: cell-based; conditions: INS-1 cells, 12.5 μM compound
T3 sequence (P32301 22-463): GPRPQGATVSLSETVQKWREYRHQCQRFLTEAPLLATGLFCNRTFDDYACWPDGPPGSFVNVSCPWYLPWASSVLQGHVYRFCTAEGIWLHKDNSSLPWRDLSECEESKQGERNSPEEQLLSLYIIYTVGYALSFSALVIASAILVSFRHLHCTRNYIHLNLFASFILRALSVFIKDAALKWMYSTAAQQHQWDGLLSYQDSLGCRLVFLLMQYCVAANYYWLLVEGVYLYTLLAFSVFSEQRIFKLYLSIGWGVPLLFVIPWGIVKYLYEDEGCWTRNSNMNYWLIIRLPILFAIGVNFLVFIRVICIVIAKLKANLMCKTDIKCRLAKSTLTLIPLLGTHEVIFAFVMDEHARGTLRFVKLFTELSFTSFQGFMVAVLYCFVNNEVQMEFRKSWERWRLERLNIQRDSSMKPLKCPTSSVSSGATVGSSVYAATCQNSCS
Outline: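 INS-1 832/13 cells (passage 18–29) were detached at 80–90% confluency, spun 300xg for 3 min and diluted in stimulation buffer. […] Cells were incubated 30 min at RT. LANCE Ultra detection (Eu-cAMP, ULight antibody) was read as TR-FRET after 60 min at RT.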

[8] = test system: INS-1 832/13 cells; test: Glucose stimulated insulin secretion; format: cell-based, rat; conditions: 20 μM compound, 15 mM glucose
[9] = molecular target: T2, GLP-1R; test: cAMP wash-out experiment, GLP-1R-overexpressing HEK-293T cells; format: cell-based; conditions: 25 μM compound, triple wash
[10] = molecular target: GLP-1R C347A (Homo sapiens, UniProt P43220, C347A); format: cell-based; conditions: 12.5–25 μM compound
Outline: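 HEK-293 cells were transfected with 0.5 μg DNA/well of GLP-1R WT or C347A construct and harvested after 24 h into stimulation buffer. Cells were added to wells with DMSO or 12.5–25 μM compound. […] HTRF cAMP readout; four-parameter variable-slope fit; duplicates, ≥3 experiments.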

[11] = molecular target: SCTR K317A (Homo sapiens, UniProt P47872, K338A); test: Mutational study, cAMP assay in HEK-293 cells transiently expressing SCTR K317A; format: cell-based; conditions: 12.5–25 μM compound
[12] = molecular target: SCTR K317C (Homo sapiens, UniProt P47872, K338C); test: Mutational study, cAMP assay in HEK-293 cells transiently expressing SCTR K317C; format: cell-based; conditions: 12.5–25 μM compound
Sequence of SCTR K317C (P47872 22-440 K338C limits assumed): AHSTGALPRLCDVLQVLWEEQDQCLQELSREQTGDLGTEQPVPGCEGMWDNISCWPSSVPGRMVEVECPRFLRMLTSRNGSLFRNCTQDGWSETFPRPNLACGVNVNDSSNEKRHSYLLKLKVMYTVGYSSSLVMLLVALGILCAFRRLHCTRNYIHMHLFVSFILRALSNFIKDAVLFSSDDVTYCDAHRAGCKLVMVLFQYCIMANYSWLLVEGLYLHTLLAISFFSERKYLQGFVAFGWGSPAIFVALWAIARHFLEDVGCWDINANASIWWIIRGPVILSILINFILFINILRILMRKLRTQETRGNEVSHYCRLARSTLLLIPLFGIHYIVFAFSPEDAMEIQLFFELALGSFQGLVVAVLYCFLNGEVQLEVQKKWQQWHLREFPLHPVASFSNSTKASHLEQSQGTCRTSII
Sequence of SCTR K317C (P09683 28-54 partner limits assumed): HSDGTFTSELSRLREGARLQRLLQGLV

T1 sequence (P47872 23-440): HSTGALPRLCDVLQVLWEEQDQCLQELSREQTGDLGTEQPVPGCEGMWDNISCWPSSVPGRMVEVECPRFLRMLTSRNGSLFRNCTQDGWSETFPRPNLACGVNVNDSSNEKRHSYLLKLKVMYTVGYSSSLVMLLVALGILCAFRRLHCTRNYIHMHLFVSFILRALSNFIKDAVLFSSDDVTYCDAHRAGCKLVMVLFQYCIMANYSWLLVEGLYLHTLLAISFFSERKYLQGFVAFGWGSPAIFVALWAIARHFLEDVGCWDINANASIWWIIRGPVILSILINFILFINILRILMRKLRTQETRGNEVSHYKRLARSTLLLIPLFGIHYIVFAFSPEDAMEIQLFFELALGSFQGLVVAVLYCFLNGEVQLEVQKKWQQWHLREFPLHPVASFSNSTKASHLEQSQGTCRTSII
T2 sequence (P43220 24-463): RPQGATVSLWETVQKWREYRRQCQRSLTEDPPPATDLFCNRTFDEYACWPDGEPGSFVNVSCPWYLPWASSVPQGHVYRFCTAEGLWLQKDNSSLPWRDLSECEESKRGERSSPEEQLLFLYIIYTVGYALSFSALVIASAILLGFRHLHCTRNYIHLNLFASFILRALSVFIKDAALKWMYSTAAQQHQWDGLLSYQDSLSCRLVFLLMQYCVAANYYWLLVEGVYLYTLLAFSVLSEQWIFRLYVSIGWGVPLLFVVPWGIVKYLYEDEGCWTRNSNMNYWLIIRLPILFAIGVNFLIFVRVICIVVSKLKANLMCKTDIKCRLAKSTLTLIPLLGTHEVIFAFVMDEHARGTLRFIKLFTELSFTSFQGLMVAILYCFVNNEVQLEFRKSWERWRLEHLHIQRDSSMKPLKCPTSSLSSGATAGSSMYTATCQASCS
Sequence of SNAP-SCTR (P47872 23-440): as the sequence (P47872 23-440) above
Sequence of GLP-1R C347A (P43220 24-463 C347A): as the sequence (P43220 24-463) above, with C324A counted along it
Sequence of SCTR K317A (P47872 22-440 K338A limits assumed): as the sequence (P47872 22-440 K338C limits assumed) above, with C317A counted along it

EC50 [1]: 24 ± 12 µM
Emax ([1]; CHO-K1, read-out: SCTR PAM (3-pep mix) Emax): 51 ± 25%
EC50 [2]: 31 ± 19 µM
Emax ([2]; CHO-K1, read-out: SCTR Sec-FL (PAM) Emax): 42 ± 2%
EC50 [3]: 17 ± 14 µM
Emax ([3]; read-out: SNAP-SCTR Binding Emax): 152 ± 11%
EC50 [4]: 0.8 ± 0.2 µM
selectivity toward GLP-1Rs (over SCTR PAM potency) ([4]; GLP-1R EC50 vs SCTR PAM EC50): 30 fold
GLP-1R PAM (GLP-1) Emax ([4]; cAMP, EC20 of GLP-1, mean ± SD, n.d. = not detected): 76 ± 22%
EC50 [5]: 0.8 ± 0.6 µM
GLP-1R agonist Emax ([5]; cAMP, no peptide ligand, mean ± SD, n.d. = not detected): 91 ± 16%
Kb [6]: 3 µM
cooperativity factor α, GLP-1(9–36) ([6]; GLP-1R-overexpressing cells): 137
cooperativity factor β, GLP-1(9–36) ([6]; GLP-1R-overexpressing cells): 5.5
increase of efficacy of GLP-1(9–36) [7]: 106%
receptor activation by GLP-1(9–36) in presence of compound [7]: around 50%
intrinsic activity (elevation of basal response), added before or after the wash step [9]: substantial intrinsic activity
cooperative (PAM) effects on GLP-1(9–36) at GLP-1R C347A compared to WT [10]: eradicated
intrinsic agonist activity at GLP-1R C347A compared to WT [10]: eradicated
Compound: CC[S+]([O-])c1nc(-c2cccc(OCc3ccccc3)c2)cc(C(F)(F)F)n1 (stereo not shown) [BETP, 4-(3-(Benzyloxy)phenyl)-2-(ethylsulfinyl)-6-(trifluoromethyl)pyrimidine]
effect on GLP-1 treatment [7]: did not show a significant positive effect
insulin secretion with GLP-1(9–36) co-stimulation ([8]; 1 μM GLP-1(9–36)): elevated insulin secretion
interaction between compound and GLP-1(9–36) treatment (two-way ANOVA) [8]: significant interactions
insulin secretion in the absence of GLP-1(9–36) ([8]; vs DMSO): significantly enhanced
potentiating effects at SCTR K317A compared to WT [11]: neither mutating Lys-317 to alanine nor to cysteine had an impact
potentiating effects at SCTR K317C compared to WT [12]: neither mutating Lys-317 to alanine nor to cysteine had an impact
